Assay results: ChEMBL document CHEMBL4406880, “Design, synthesis, and bioactivity of dihydropyrimidine derivatives as kinesin spindle protein inhibitors” (Bioorg Med Chem, 2019)

What was measured:
Format in all cases: functional
[1] = tested on: HT-29; assay: Growth inhibition of human HT-29 cells incubated for 48 hrs by sulforhodamine B assay; details: HT-29, 48 h
In short: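 NCI-60 five-dose SRB assay in RPMI 1640 with 5% FBS, 37 °C, 5% CO2. Compound given at five tenfold dilutions, 0.01–100 µM, for 48 h. Adherent cells fixed with TCA, suspension cells with 16% final TCA. Bound SRB read at 515 nm and growth calculated against time-zero and untreated controls. GI50 taken from dose–response curves as the concentration giving a 50% decrease in net cell growth.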

[2] = tested on: SF-268; assay: Growth inhibition of human SF268 cells incubated for 48 hrs by sulforhodamine B assay; details: SF-268, 48 h
In short: (§1)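 NCI-60 five-dose SRB assay. Cells were exposed for 48 h to tenfold dilutions of 0.01, 0.1, 1, 10 and 100 µM, in RPMI 1640 with 5% FBS. Plates fixed with TCA at the time of drug addition served as the time-zero reference. GI50 is the concentration giving a 50% reduction in net growth. TGI is total growth inhibition. LC50 is a net 50% loss of the initial cells.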

[3] = tested on: SK-MEL-5; assay: Growth inhibition of human SK-MEL-5 cells incubated for 48 hrs by sulforhodamine B assay; details: SK-MEL-5, 48 h; in short: as §1
[4] = tested on: OVCAR-5; assay: Growth inhibition of human OVCAR5 cells incubated for 48 hrs by sulforhodamine B assay; details: OVCAR-5, 48 h; in short: as §1
[5] = tested on: UACC-62; assay: Growth inhibition of human UACC62 cells assessed as cell viability at 100 uM incubated for 48 hrs by sulforhodamine B assay; details: UACC-62, 48 h, read-out: Activity
[6] = tested on: SK-MEL-28; assay: Growth inhibition of human SK-MEL-28 cells assessed as cell viability at 100 uM incubated for 48 hrs by sulforhodamine B assay; details: SK-MEL-28, 48 h, read-out: Activity
[7] = tested on: SNB-75; assay: Growth inhibition of human SNB75 cells assessed as cell viability at 100 uM incubated for 48 hrs by sulforhodamine B assay; details: SNB-75, 48 h, read-out: Activity
[8] = tested on: UO-31; assay: Growth inhibition of human UO31 cells assessed as cell viability at 1 uM incubated for 48 hrs by sulforhodamine B assay; details: UO-31, 48 h, read-out: Activity
[9] = tested on: UACC-257; assay: Growth inhibition of human UACC257 cells assessed as cell viability at 1 uM incubated for 48 hrs by sulforhodamine B assay; details: UACC-257, 48 h, read-out: Activity
[10] = tested on: U-251; assay: Growth inhibition of human U251 cells assessed as cell viability at 1 uM incubated for 48 hrs by sulforhodamine B assay; details: U-251, 48 h, read-out: Activity
[11] = tested on: SNB-19; assay: Growth inhibition of human SNB19 cells assessed as cell viability at 1 uM incubated for 48 hrs by sulforhodamine B assay; details: SNB-19, 48 h, read-out: Activity
[12] = tested on: EKVX; assay: Growth inhibition of human EKVX cells assessed as cell viability at 1 uM incubated for 48 hrs by sulforhodamine B assay; details: read-out: Activity
[13] = tested on: HL-60(TB); assay: Growth inhibition of human HL-60(TB) cells assessed as cell viability at 1 uM incubated for 48 hrs by sulforhodamine B assay; details: HL-60, 48 h, read-out: Activity
In short: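 NCI-60 five-dose assay, SRB end-point, same culture conditions. Compound is tested at tenfold dilutions of 0.01, 0.1, 1, 10 and 100 µM for 48 h at 37 °C, with DMSO/PBS vehicle controls. Percentage growth at each concentration is taken against untreated cells and a time-zero plate. GI50 is 50% net growth decrease, TGI is total growth inhibition, and LC50 is 50% loss of initial cells.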

[14] = tested on: A498; assay: Growth inhibition of human A498 cells assessed as cell viability at 0.1 uM incubated for 48 hrs by sulforhodamine B assay; details: A498, 48 h, read-out: Activity
In short: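 NCI-60 five-dose mode: five tenfold dilutions (0.01, 0.1, 1, 10, 100 µM) are applied for 48 h to cells in RPMI 1640 with 5% FBS at 37 °C. Endpoint is TCA fixation with sulforhodamine B read at 515 nm. % growth comes from the 0 h and control absorbances. GI50 is the concentration giving a 50% reduction in net cell growth.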

[15] = tested on: MDA-MB-435; assay: Growth inhibition of human MDA-MB-435 cells assessed as cell viability at 0.1 uM incubated for 48 hrs by sulforhodamine B assay; details: MDA-MB-435, 48 h, read-out: Activity
[16] = tested on: U-251; assay: Growth inhibition of human U251 cells assessed as cell viability at 0.1 uM incubated for 48 hrs by sulforhodamine B assay; details: U-251, 48 h, read-out: Activity
[17] = tested on: SNB-19; assay: Growth inhibition of human SNB19 cells assessed as cell viability at 0.1 uM incubated for 48 hrs by sulforhodamine B assay; details: SNB-19, 48 h, read-out: Activity
[18] = tested on: HT-29; assay: Growth inhibition of human HT-29 cells assessed as cell viability at 0.1 uM incubated for 48 hrs by sulforhodamine B assay; details: HT-29, 48 h, read-out: Activity
[19] = tested on: HCT-15; assay: Growth inhibition of human HCT15 cells assessed as cell viability at 0.1 uM incubated for 48 hrs by sulforhodamine B assay; details: HCT-15, 48 h, read-out: Activity
[20] = tested on: CCRF-CEM; assay: Growth inhibition of human CCRF-CEM cells assessed as cell viability at 0.1 uM incubated for 48 hrs by sulforhodamine B assay; details: read-out: Activity
[21] = tested on: SF-539; assay: Growth inhibition of human SF539 cells assessed as cell viability at 0.001 uM incubated for 48 hrs by sulforhodamine B assay relative to control; details: SF-539, 48 h, read-out: Activity
[22] = tested on: NCI-H23; assay: Growth inhibition of human NCI-H23 cells assessed as cell viability at 0.001 uM incubated for 48 hrs by sulforhodamine B assay relative to control; details: NCI-H23, 48 h, read-out: Activity
[23] = tested on: OVCAR-3; assay: Growth inhibition of human OVCAR3 cells assessed as cell viability at 100 uM incubated for 48 hrs by sulforhodamine B assay; details: OVCAR-3, 48 h, read-out: Activity
[24] = tested on: MDA-MB-231; assay: Growth inhibition of human MDA-MB-231 cells assessed as cell viability at 100 uM incubated for 48 hrs by sulforhodamine B assay; details: MDA-MB-231, 48 h, read-out: Activity
[25] = read-out: LC50 (the source's name)
[26] = read-out: pLC50 (the source's name) (converted)

`CC1=C(C(=O)OCc2ccccc2)C(c2ccc3c(c2)OCO3)n2c(nc3ccccc32)N1` (racemic) was tested, and the GI50 ([1]; read-out: GI50) was 0.34 µM, the LC50 (50% net cell kill) ([1]; read-out: LC50) was > 100 µM and the TGI ([1]; read-out: TGI) was > 100 µM. For the same compound, the GI50 ([1]; read-out: pGI50 (converted)) was 0.347 µM, the LC50 (50% net cell kill) ([1]; read-out: pLC50 (converted)) was > 100 µM and the TGI ([1]; read-out: pTGI) was > 100 µM. The GI50 ([2]; read-out: GI50) was 0.51 µM, the LC50 ([2]; read-out: LC50) was > 100 µM and the TGI ([2]; read-out: TGI) was > 100 µM. The GI50 ([2]; read-out: pGI50 (converted)) was 0.513 µM, the LC50 ([2]; read-out: pLC50 (converted)) was > 100 µM and the TGI ([2]; read-out: pTGI) was > 100 µM. The GI50 ([3]; read-out: GI50) was 0.54 µM, the CC50 [3, 25] was > 100 µM and the TGI ([3]; read-out: TGI) was > 100 µM. The GI50 ([3]; read-out: pGI50 (converted)) was 0.537 µM, the CC50 [3, 26] was > 100 µM and the TGI ([3]; read-out: pTGI) was > 100 µM. The GI50 ([4]; read-out: GI50) was > 100 µM, the CC50 [4, 25] was > 100 µM and the TGI ([4]; read-out: TGI) was > 100 µM. The GI50 ([4]; read-out: pGI50 (converted)) was > 100 µM, the CC50 [4, 26] was > 100 µM and the TGI ([4]; read-out: pTGI) was > 100 µM. It also gave a viability at 100 µM [5] of 30%, a viability at 100 µM [6] of 60% and a viability at 100 µM [7] of -24%. For the same compound, the viability at 1 µM [8] was 38%, the viability at 1 µM [9] was 50% and the viability at 1 µM [10] was 26%. It also gave a viability at 1 µM [11] of 35%, a viability at 1 µM [12] of 41% and a viability at 1 µM [13] of 8%. It also gave a viability at 0.1 µM [14] of 95%, a viability at 0.1 µM [15] of 46% and a viability at 0.1 µM [16] of 96%. The viability at 0.1 µM [17] was 95%, the viability at 0.1 µM [18] was 99% and the viability at 0.1 µM [19] was 84%. It also gave a viability at 0.1 µM [20] of 98%, a viability at 0.001 µM [21] of 91% and a viability at 0.001 µM [22] of 93%. It also gave a viability at 100 µM [23] of -10% and a viability at 100 µM [24] of 49%.
